Source: PubChem
H69AR growth 86K: proliferation blockers of H69AR lung cancer cells, primary screen, cell-based, human, 86K library; H69AR lung tumor viability, ATP luminescence, 72 h; hits give low values; viability, % at 10 µM; actives 6% (n = 85,000); AID 598, 2007;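 active = viability at or below 40%; inactive = viability above 40%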;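 also: multidrug resistant small cell line overexpressing MRP-1 efflux transporter; 100% = mean luminescence of untreated control wells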
E coli WT exp: growth inhibitors of wild-type E. coli, primary screen, strain BW25113, expanded library, OD600 | actives 0.15% (n = 98,000) | OD600 absorbance | growth inhibition, % at 100 µM | AID 710, 2007;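 active = growth inhibition above about 50% at one test dose, limit read from the data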;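 also: growth measured after 20 h incubation at 37 °C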
Lung fibro prol: antiproliferative effect on LL 47 fibroblasts – human, LL 47 cells, CellTiter-Glo luminescence, primary screen; LL 47 human lung fibroblast viability, ATP luminescence; hits give low values; viability, % at 10 µM; actives 1.1% (n = 85,000); AID 719, 2007;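 active = viability at or below 50% in the single dose screen; inactive = viability above 50%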;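 also: compound exposure lasted 72 h before the ATP readout; 100% = median luminescence of untreated cell-only wells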
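Material: human LL 47 lung fibroblast cells; quantity: 1,150 cells/well; medium: IMEM plus 15% FBS; doses: 0.1% DMSO in all compound wells; timing: overnight attachment after seeding, then 72 h compound exposure at 37 °C; detection: CellTiter-Glo luminescence; measure: % viability of median cell-only signal; controls: cell-only wells, no compound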
Ecoli tolC: growth inhibitors of E. coli tolC mutant, primary screen, strain BW25113 ΔtolC::kan, 384-well; OD615; growth inhibition, % at 10 µM (by protocol); actives 2.2% (n = 65,000); AID 573, 2007;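 active = growth inhibition at or above a cutoff equal to the mean over every tested compound plus 3 SD, cut at about 60% in these data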;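 also: growth measured after 20 h incubation at 37 °C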
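Test system: tolC-deleted E. coli BW25113 | Medium: LB with kanamycin 50 µg/mL | Compound dosing: Single concentration, 10 µM final per compound | Schedule: 37 °C, 20 h exposure | Measured by: OD at 615 nm | Evaluation: Percent growth inhibition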
HUVEC inhibit: inhibitors of HUVEC proliferation, primary screen, cell-based, 384-well. actives 1.1% (n = 86,000). viability, % at 10 µM (by protocol). CellTiter-Glo luminescence, 72 h; hits give low values;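 active = viability at or below 30%; inactive = viability above 30%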;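 also: 100% = median luminescence of DMSO-only cell control wells on each plate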
Jurkat viability: cytotoxicity toward Jurkat T cells, primary screen, cytotoxicity control, cell-based, Jurkat E6.1, 60K MLSMR library | Jurkat E6.1 viability, ATP luminescence, 48 h | inhibition, % at 4 µM | actives 1.2% (n = 56,000) | AID 463, 2006;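 active = inhibition above the mean inhibition of all tested compounds plus 3 SD, cut at about 28% in these data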
* hit, by the source's call. An excerpt weighted towards active compounds, which were near 6.4% of everything screened.

What do the screens show for `CCN(CC)CCCNc1nc2cc(OC)c(OC)cc2c2nc(-c3cccnc3)nn12`?
H69AR growth 86K: 65; E coli WT exp: 2; Lung fibro prol: 71; HUVEC inhibit: 76

How did c1ccc(-c2n[nH]c(-c3ccccn3)n2)cc1 do in these assays?
H69AR growth 86K: 93; E coli WT exp: 8; Lung fibro prol: 97; HUVEC inhibit: 84

What do the screens show for `Cc1nnc(SCc2nc3ccccc3s2)n1-c1ccccc1`?
H69AR growth 86K: 77; E coli WT exp: -9; Lung fibro prol: 92; Ecoli tolC: 0; HUVEC inhibit: 98; Jurkat viability: 3

Results for Cc1ccc(NC(=O)CSc2nnc(Cn3c(=O)sc4ccccc43)n2C)cc1 ?
H69AR growth 86K: 91; E coli WT exp: -5; Lung fibro prol: 92; Ecoli tolC: -3; HUVEC inhibit: 89; Jurkat viability: 5

What do the screens show for `Cc1ccc(-c2nnc(-c3ccc(NC(=O)c4ccco4)cc3)o2)cc1`?
H69AR growth 86K: 37*; E coli WT exp: -20; Lung fibro prol: 61; Ecoli tolC: 15; HUVEC inhibit: 74; Jurkat viability: -4

What do the screens show for `O=C(Nc1ccc(CN2CCOCC2)cc1)c1ccc(-c2ccc(Br)cc2)o1`?
H69AR growth 86K: 19*; E coli WT exp: -14; Lung fibro prol: 75; Ecoli tolC: 100*; HUVEC inhibit: 45; Jurkat viability: 23

Results for COc1ccc(OC)c2sc(N3CCCCC3)nc12 ?
H69AR growth 86K: 80; E coli WT exp: -6; Lung fibro prol: 46*; Ecoli tolC: 2; HUVEC inhibit: 94; Jurkat viability: -2

What do the screens show for `O=C(Nc1ccc(Cl)cc1Cl)c1n[nH]c(Cn2cncn2)n1`?
E coli WT exp: -5

Results for Cc1oc(C)c2c(=O)ccc3c(c12)OC(N)=C(C#N)C3c1ccc(F)cc1 (stereo not drawn) ?
H69AR growth 86K: 81; E coli WT exp: 24; Lung fibro prol: 74; Ecoli tolC: 6; HUVEC inhibit: 90; Jurkat viability: 1

Results for CCC(C)NCC(=O)Nc1ccc(-c2nc3cc(NC(=O)CNC(C)CC)ccc3o2)cc1 (stereo not drawn) ?
H69AR growth 86K: 60; E coli WT exp: 9; Lung fibro prol: 2.9*; Ecoli tolC: 39; HUVEC inhibit: 25*; Jurkat viability: -2

Results for O=c1[nH][nH]c(C(F)(F)F)c1C=NCc1cccc(Cl)c1 ?
H69AR growth 86K: 100; E coli WT exp: 6; Lung fibro prol: 99; HUVEC inhibit: 92

How did Cc1ccc(/C(O)=C/C(=O)C(=O)NNC(=O)C(O)(c2ccccc2)c2ccccc2)cc1 do in these assays?
H69AR growth 86K: 11*; Lung fibro prol: 112; HUVEC inhibit: 78

What do the screens show for `COc1ccc(OCC(=O)NCCCN2CCOCC2)cc1`?
H69AR growth 86K: 91; Lung fibro prol: 99; HUVEC inhibit: 97

What do the screens show for `O=C(Oc1oc(-c2ccco2)nc1C=Nc1ccccc1)c1ccoc1`?
H69AR growth 86K: 38*; E coli WT exp: 3; Lung fibro prol: 87; Ecoli tolC: 12; HUVEC inhibit: 72

How did C=CCn1c(C)cc(C(=O)CSc2nc3ccccc3o2)c1C do in these assays?
H69AR growth 86K: 95; E coli WT exp: -5; Lung fibro prol: 102; Ecoli tolC: 40; HUVEC inhibit: 96; Jurkat viability: 15

What do the screens show for `O=c1c2ccccc2nnn1CSc1nc2cc(Cl)ccc2c(=O)n1Cc1ccco1`?
H69AR growth 86K: 28*; Lung fibro prol: 61; Ecoli tolC: -7; HUVEC inhibit: 55; Jurkat viability: -6

Results for CC1(C)CC2CC(C)(CN2C(=O)C23CCC(C)(C(=O)O2)C3(C)C)C1 (stereo not drawn) ?
H69AR growth 86K: 94; E coli WT exp: 4; Lung fibro prol: 91; Ecoli tolC: 7; HUVEC inhibit: 90; Jurkat viability: -2

Results for OC(CN1CCN(c2ccccc2)CC1)c1c[nH]c2ccccc12 (stereo not drawn) ?
H69AR growth 86K: 38*; E coli WT exp: 6; Lung fibro prol: 87; Ecoli tolC: 4; HUVEC inhibit: 87; Jurkat viability: 10

What do the screens show for `COc1ccc2c(=O)c3c(=O)n(Cc4ccco4)c(-c4cc(OC)c(OC)c(OC)c4)nc3oc2c1`?
H69AR growth 86K: 13*; Lung fibro prol: 78; Ecoli tolC: -10; HUVEC inhibit: 70; Jurkat viability: -1
